Data taken from ChEMBL document CHEMBL3877298, “Discovery of benzimidazole derivatives as modulators of mitochondrial function: A potential treatment for Alzheimer's disease” (Eur J Med Chem, 2017).

Experiments:
[1] = target: Translocator protein (Mus musculus) (UniProt P50637); test: Inhibition of TSPO in mouse HT22 cells assessed as inhibition of amyloid beta (1 to 42)-induced ROS generation at 5 uM after 6 hrs by DCFDA staining based fluorescence assay relative to control; assay type: cell-based; conditions: HT-22
[2] = target: Translocator protein (Mus musculus) (UniProt P50637); test: Inhibition of TSPO in mouse HT22 cells assessed as protection against amyloid beta (1 to 42)-induced mitochondrial membrane potential loss by measuring recovery of mitochondrial membrane potential at 5 uM preincubated for 10 mins followed by amyloid beta (1 to 42) addition measured every 1 hr for 3 hrs by JC1 staining based fluorescence assay relative to control; assay type: cell-based; parameters: scale not given: the % may be the effect or the level left; conditions: HT-22
How it was run: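 HT22 cells at 30,000 per well were loaded with 7.5 µM JC-1 in phenol red-free Opti-MEM for 1 h 15 min at 37 °C, then washed. Cells were treated with compound (5 µM) and Aβ1-42 (5 µM); vehicle wells received DMSO. Green (485/535) and red (560/595) fluorescence were read hourly for 3 h. Recovery was normalised between Aβ-damaged (0%) and normal (100%) ratio.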

[3] = target: Translocator protein (Mus musculus) (UniProt P50637); test: Inhibition of TSPO in mouse HT22 cells assessed as protection against amyloid beta (1 to 42)-induced mitochondrial membrane potential loss by measuring recovery of ATP production at 5 uM preincubated for 10 mins followed by amyloid beta (1 to 42) addition measured after 7 hrs by luciferase reporter gene assay relative to control; assay type: cell-based; parameters: scale not given: the % may be the effect or the level left; conditions: HT-22
How it was run: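 HT22 cells at 7000 per well were given compound (5 µM) for 10 min at 37 °C, then Aβ1-42 (5 µM) or DMSO vehicle, and incubated 7 h. Cells were washed, lysed in 1% Triton X-100, and protein-equalised by BCA. ATP was measured by luciferin/luciferase luminescence and normalised to vehicle.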

[4] = Cytotoxicity against mouse HT22 cells assessed as cell viability at 5 uM after 24 hrs by MTT assay relative to control; assay type: toxicity, HT-22; conditions: read-out: Activity
How it was run: (§1)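 MTT was added for 2 h, then solubilising solution (10% Triton X-100 in isopropanol with 0.1 M HCl) for 2 h more. Absorbance read at 560 nm; % inhibition normalised to vehicle, and viability taken from compound-only wells.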

Mus musculus = test: Cognition enhancing effect in ICR mouse model of acute Alzheimer's disease assessed as reversal of amyloid beta (1 to 42)-induced cognitive deficit by measuring spatial working memory at 30 mg/kg, ip daily for 6 days measured on day 7 by Y maze spontaneous alteration test relative to control; assay type: functional
How it was run: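 Male ICR mice (6 weeks, 30–33 g) received Aβ1-42 500 pmol ICV in 10% DMSO/PBS. Compound in 20% cyclodextrin was given at 30 mg/kg daily for 6 days (n = 7 per group). One day later, each mouse explored a three-arm Y-maze for 8 min, and the sequence of arm entries was used to calculate % spontaneous alternation.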

[5] = target: Translocator protein (Mus musculus) (UniProt P50637); test: Inhibition of TSPO in mouse HT22 cells assessed as inhibition of amyloid beta (1 to 42)-induced toxicity at 5 uM after 24 hrs by MTT assay relative to control; assay type: cell-based; conditions: HT-22
How it was run: as §1, with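 “HT22 cells at 5000 per well were treated with compound (5 µM), with or without Aβ1-42 (5 µM), for 24 h at 37 °C. MTT” for “MTT”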

CYP2D6 = CYP2D6 (Homo sapiens, UniProt P10635); test: Inhibition of recombinant human CYP2D6 expressed in baculosomes coexpressing rabbit NADPH-P450 reudctase assessed as residual activity at 10 uM preincubated for 5 mins followed by substrate and NADP+ addition measured after 20 mins by fluorescence assay relative to control; assay type: ADME; conditions: read-out: Activity
How it was run: (§2)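 Vivid CYP450 kit: recombinant human CYP isozyme in Baculosomes with rabbit NADPH-P450 reductase, plus regeneration system (3.3 mM glucose-6-phosphate, 0.3 U/mL G6PDH in 100 mM potassium phosphate, pH 8.0). Mixture preincubated with sample for 5 min at 37 °C. Vivid substrate and 0.1 mM NADP+ were then added, and remaining activity read by fluorescence after 20 min.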

CYP2C9 = CYP2C9 (Homo sapiens, UniProt P11712); test: Inhibition of recombinant human CYP2C9 expressed in baculosomes coexpressing rabbit NADPH-P450 reudctase assessed as residual activity at 10 uM preincubated for 5 mins followed by substrate and NADP+ addition measured after 20 mins by fluorescence assay relative to control; assay type: ADME; conditions: read-out: Activity; how it was run: as §2
[6] = target: Voltage-gated inwardly rectifying potassium channel KCNH2 (Homo sapiens, UniProt Q12809); test: Inhibition of human ERG expressed in CHOK1 cells by automated patch clamp method; assay type: cell-based, CHO-K1
CYP2C19 = CYP2C19 (Homo sapiens, UniProt P33261); test: Inhibition of recombinant human CYP2C19 expressed in baculosomes coexpressing rabbit NADPH-P450 reudctase assessed as residual activity at 10 uM preincubated for 5 mins followed by substrate and NADP+ addition measured after 20 mins by fluorescence assay relative to control; assay type: ADME; conditions: read-out: Activity; how it was run: as §2
CYP3A4 = CYP3A4 (Homo sapiens, UniProt P08684); test: Inhibition of recombinant human CYP3A4 expressed in baculosomes coexpressing rabbit NADPH-P450 reudctase assessed as residual activity at 10 uM preincubated for 5 mins followed by substrate and NADP+ addition measured after 20 mins by fluorescence assay relative to control; assay type: ADME; conditions: read-out: Activity; how it was run: as §2
CYP1A2 = target: T1, CYP1A2 (Homo sapiens, UniProt P05177); test: Inhibition of recombinant human CYP1A2 expressed in baculosomes coexpressing rabbit NADPH-P450 reudctase assessed as residual activity at 10 uM preincubated for 5 mins followed by substrate and NADP+ addition measured after 20 mins by fluorescence assay relative to control; assay type: ADME; conditions: read-out: Activity; how it was run: as §2
T1 sequence (P05177 whole entry): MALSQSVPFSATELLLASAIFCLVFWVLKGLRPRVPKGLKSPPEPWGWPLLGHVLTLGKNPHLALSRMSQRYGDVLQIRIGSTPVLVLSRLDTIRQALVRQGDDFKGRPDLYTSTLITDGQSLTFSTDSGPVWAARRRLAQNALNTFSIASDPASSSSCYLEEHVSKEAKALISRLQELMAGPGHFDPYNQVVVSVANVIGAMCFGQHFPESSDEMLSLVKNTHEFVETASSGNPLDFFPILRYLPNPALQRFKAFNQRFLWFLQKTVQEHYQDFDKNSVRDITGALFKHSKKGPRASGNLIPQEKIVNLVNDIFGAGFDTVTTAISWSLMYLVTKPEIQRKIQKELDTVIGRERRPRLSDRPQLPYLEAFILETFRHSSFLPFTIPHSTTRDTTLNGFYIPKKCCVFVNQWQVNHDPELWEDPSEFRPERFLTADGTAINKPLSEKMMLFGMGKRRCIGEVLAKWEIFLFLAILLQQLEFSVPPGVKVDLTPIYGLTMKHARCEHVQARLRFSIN

Translocator protein = Translocator protein (Homo sapiens, UniProt P30536); test: Inhibition of TSPO (unknown origin)
How it was run: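 Membranes from male Sprague-Dawley rat cerebral cortex were homogenised and washed in Tris-HCl (30 mM, pH 7.4), then washed in Tris-citrate (50 mM, pH 7.1). Bound and free ligand were separated by filtration through GF/C filters and counted by scintillation. Percent displacement gave the IC50, and Ki was calculated as IC50/(1+[L]/Kd).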

Sequence of CYP2C9 (P11712 whole entry): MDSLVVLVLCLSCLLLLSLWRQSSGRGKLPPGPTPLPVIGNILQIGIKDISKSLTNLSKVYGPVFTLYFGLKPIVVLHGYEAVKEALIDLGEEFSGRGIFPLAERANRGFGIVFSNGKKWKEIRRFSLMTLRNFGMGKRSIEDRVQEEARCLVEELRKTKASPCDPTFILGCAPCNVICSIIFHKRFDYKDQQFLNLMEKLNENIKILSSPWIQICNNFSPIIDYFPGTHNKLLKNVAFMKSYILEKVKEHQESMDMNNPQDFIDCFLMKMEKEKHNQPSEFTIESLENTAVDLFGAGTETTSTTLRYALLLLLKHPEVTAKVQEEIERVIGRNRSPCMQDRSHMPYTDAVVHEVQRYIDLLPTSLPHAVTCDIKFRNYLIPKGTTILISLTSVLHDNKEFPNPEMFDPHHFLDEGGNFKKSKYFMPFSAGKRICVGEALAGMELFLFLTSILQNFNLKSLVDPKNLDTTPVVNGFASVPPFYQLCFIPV
Sequence of CYP2D6 (P10635 whole entry): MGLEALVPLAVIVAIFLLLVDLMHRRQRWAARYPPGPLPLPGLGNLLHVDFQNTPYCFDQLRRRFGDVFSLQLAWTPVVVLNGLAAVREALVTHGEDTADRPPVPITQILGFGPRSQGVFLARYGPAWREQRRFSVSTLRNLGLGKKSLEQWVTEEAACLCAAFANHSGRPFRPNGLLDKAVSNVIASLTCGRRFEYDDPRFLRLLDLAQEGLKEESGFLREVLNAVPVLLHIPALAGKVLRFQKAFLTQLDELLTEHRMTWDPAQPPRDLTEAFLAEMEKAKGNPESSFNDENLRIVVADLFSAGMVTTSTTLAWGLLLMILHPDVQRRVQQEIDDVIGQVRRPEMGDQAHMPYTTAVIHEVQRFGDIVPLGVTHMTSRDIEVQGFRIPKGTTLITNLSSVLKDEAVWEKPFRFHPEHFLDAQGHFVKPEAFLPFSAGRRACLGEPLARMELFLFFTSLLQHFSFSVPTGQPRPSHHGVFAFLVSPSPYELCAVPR
Sequence of CYP3A4 (P08684 whole entry): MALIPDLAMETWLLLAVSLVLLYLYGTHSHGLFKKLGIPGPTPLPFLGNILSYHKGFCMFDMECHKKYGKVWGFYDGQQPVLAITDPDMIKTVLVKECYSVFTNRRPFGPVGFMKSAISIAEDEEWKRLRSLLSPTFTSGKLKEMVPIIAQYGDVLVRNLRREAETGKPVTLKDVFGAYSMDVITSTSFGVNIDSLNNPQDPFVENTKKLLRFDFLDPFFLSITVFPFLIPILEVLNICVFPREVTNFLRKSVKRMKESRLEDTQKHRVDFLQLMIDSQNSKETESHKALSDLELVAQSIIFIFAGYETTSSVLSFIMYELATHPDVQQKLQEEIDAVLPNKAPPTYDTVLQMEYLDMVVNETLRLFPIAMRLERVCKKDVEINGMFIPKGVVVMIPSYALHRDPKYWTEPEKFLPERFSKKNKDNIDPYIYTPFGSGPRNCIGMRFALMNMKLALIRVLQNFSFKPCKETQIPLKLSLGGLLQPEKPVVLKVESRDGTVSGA
Sequence of Translocator protein (Mus musculus) (P50637 whole entry, looked up): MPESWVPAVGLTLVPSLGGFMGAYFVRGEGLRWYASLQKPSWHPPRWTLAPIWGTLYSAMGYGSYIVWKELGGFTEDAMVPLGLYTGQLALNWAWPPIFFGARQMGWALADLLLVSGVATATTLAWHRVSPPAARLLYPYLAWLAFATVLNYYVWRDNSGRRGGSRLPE
Sequence of Translocator protein (P30536 whole entry): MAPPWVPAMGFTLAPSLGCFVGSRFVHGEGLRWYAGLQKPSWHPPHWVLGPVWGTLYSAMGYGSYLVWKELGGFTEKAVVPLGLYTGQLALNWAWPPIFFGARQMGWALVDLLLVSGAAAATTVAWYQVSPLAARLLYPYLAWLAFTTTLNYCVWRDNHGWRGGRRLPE
Sequence of CYP2C19 (P33261 whole entry): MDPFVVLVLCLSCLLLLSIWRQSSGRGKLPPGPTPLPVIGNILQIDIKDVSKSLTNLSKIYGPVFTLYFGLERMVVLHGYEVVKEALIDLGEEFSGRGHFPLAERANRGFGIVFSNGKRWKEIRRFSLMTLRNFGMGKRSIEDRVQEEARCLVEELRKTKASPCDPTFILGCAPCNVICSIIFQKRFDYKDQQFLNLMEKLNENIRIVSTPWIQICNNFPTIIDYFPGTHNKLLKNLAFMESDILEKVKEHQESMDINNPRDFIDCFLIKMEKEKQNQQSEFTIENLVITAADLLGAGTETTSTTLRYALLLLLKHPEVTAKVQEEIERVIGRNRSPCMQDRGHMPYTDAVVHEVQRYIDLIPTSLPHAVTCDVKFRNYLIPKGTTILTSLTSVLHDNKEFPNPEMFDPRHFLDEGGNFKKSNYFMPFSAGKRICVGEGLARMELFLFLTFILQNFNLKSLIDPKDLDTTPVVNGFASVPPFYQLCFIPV
Sequence of Voltage-gated inwardly rectifying potassium channel KCNH2 (Q12809 whole entry): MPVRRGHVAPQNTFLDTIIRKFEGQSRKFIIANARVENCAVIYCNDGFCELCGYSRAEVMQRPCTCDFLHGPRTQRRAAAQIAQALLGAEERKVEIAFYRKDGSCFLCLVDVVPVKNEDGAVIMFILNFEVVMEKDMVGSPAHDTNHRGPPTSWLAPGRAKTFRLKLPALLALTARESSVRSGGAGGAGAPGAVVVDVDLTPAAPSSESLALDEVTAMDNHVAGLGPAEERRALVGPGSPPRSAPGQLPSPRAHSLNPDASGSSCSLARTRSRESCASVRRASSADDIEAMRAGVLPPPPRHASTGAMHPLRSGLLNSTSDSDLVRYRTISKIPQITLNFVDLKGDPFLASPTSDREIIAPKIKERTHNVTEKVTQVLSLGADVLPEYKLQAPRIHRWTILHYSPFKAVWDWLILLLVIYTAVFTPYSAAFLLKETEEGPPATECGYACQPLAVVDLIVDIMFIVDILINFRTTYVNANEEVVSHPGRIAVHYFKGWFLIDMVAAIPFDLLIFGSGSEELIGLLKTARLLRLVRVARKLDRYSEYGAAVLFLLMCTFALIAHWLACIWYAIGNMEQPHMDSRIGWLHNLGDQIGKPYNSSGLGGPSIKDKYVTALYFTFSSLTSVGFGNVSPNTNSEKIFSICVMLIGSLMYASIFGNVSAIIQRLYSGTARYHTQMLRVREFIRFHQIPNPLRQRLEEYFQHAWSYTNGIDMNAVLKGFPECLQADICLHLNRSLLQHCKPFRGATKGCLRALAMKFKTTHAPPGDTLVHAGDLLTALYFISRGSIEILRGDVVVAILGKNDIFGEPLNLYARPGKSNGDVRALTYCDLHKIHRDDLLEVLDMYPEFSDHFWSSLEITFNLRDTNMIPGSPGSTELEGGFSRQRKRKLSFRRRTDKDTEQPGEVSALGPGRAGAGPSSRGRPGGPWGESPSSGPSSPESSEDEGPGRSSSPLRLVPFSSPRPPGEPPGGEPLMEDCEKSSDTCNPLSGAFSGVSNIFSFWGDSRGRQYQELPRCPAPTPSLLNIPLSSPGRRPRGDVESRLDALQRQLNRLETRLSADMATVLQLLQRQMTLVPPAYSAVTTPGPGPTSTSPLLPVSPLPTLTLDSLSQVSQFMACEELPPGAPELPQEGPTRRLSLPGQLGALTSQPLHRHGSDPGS

SMILES | inhibition [1] [%] | Activity [2] [%] | Activity [3] [%] | viability at 24 h, 5 µM [4] [%] | Activity (Mus musculus) [%] | inhibition [5] [%] | activity at 20 min, 10 µM (CYP2D6) [%] | activity at 20 min, 10 µM (CYP2C9) [%] | IC50 [6] [nM] | activity at 20 min, 10 µM (CYP2C19) [%] | activity at 20 min, 10 µM (CYP3A4) [%] | activity at 20 min, 10 µM (CYP1A2) [%] | IC50 (Translocator protein) [nM] | Ki (Translocator protein) [nM]
NC(=O)CN1CCCC1=O | 129 | 60 | 127 | 88 to 132 | 32 | 29 |  |  |  |  |  |  |  | 
COc1ccc(OC)c(Cc2nc3ccccc3n2CC(=O)Nc2cc(C(C)(C)C)cc(C(C)(C)C)c2)c1 | 10 | 54 | 46 | 99 to 112 |  | 36 | 56.3 | 36.1 | 20 | 43.9 | 43.3 | 92.5 |  | 
CC(=O)N(Cc1ccccc1OC(C)C)c1ccc(Cl)cc1Oc1ccccc1 |  |  |  |  |  |  |  |  |  |  |  |  | 0.92 | 
CN(C)CCCNC(=O)c1ccc(Cn2c(Cc3c(Cl)cccc3Cl)nc3ccccc32)cc1 | 9 | 82 | 85 | 93 to 111 | 62 | 7 | 120 | 53.9 |  | 72.9 | 206 | 66.1 |  | 
CCN1CCCC1CNC(=O)c1ccc(Cn2c(Cc3c(Cl)cccc3Cl)nc3ccccc32)cc1 (stereo not drawn) | 24 | 90 | 51 | 62 to 122 |  | 6 | 82.4 | 50.6 | 1570 | 31.4 | 130 | 63 |  | 
CCCCCCN(CCCCCC)C(=O)Cc1c(-c2ccc(F)cc2)[nH]c2ccccc12 |  |  |  |  |  |  |  |  |  |  |  |  |  | 3.25
COc1ccc(OC)c(CN(C(C)=O)c2ccc(F)cc2Oc2ccccc2)c1 |  |  |  |  |  |  |  |  |  |  |  |  | 1.6 | 
O=C(NCCCN1CCCCC1)c1ccc(Cn2c(Cc3c(Cl)cccc3Cl)nc3ccccc32)cc1 | 27 | 90 | 64 | 86 to 118 |  | 3 | 25.5 | 61.1 |  | 67.3 | 176 | 68.4 |  | 
CCCCN(CCCC)C(=O)Cc1c(-c2ccc(Cl)cc2)nc2c(Cl)cc(Cl)cn12 |  |  |  |  |  |  |  |  |  |  |  |  |  | 2.68
Cc1ccc(C(C)C)cc1NC(=O)Cn1c(-c2cc(Cl)ccc2Cl)nc2ccc(Cl)cc21 | 107 | 87 | 69 | 86 to 106 |  | 0 | 82.2 | 29.6 |  | 11.9 | 15.4 | 56.3 |  | 
